Results as given in PMC3336105 (Journal of Medicinal Chemistry, 2008).
Where two headings read alike, the source gives them in different places.

How the values were obtained:
PSMA = PSMA (Homo sapiens, UniProt Q04609); test: NAALADase assay; format: biochemical
[1] = Electronic / fluorescence properties; format: physicochemical
In short: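 Test compound (Re tricarbonyl complex) dissolved in ethylene glycol, measured under air or after argon purging. […] Lifetime was measured by a frequency-domain method with 370 nm LED excitation and 540–600 nm bandpass collection. Quantum yield was obtained by the optically dilute method against aerated aqueous [Ru(bpy)3]Cl2 (φ = 0.028, excitation 455 nm).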

PSMA+ PC3 PIP cells = test: In vitro fluorescence microscopy in PC3 PIP and PC3 flu cells; format: cell-based, human; details: excitation 494 nm, emission 628 nm
In short: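 PC3 PIP and PC3 flu cells (10000 per well) were attached overnight at 37 °C in 5% CO2. […] Wells were washed with warm medium for 30 s, mounted, dried 20 min, held overnight at 4 °C, then imaged.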

[2] = LNCaP cell extracts, Cheng–Prusoff conversion

PSMA, sequence (Q04609 whole entry): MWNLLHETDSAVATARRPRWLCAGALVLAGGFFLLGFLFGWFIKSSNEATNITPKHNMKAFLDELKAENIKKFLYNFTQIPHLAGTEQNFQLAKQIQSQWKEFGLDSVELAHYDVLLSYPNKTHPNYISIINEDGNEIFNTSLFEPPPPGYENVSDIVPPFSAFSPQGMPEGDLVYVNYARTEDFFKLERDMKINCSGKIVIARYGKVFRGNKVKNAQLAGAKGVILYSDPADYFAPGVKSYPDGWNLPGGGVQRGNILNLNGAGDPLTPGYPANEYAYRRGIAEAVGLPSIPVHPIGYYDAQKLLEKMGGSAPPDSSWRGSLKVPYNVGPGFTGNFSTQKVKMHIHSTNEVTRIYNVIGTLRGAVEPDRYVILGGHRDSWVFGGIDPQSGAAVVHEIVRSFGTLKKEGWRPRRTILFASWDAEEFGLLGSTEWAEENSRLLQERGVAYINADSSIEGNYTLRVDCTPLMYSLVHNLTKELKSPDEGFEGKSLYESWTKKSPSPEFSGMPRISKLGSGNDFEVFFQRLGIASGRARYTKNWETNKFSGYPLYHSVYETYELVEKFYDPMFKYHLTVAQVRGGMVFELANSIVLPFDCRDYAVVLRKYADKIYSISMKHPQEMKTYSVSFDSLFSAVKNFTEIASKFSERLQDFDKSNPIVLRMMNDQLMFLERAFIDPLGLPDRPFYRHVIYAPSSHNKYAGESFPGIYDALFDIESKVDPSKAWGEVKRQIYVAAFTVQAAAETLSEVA

Structure (SMILES): O=C(O)CCC(NC(=O)NC(CCCCNC(=O)CCCCCCC(=O)NC(CCCCN(Cc1ccccn1)Cc1ccccn1)C(=O)O)C(=O)O)C(=O)O (centres unmarked) [Compound L1, 2-[3-(5-{7-[5-(Bis-pyridin-2-ylmethyl-amino)-1-carboxy-pentylcarbamoyl]-heptanoylamino}-1-carboxy-pentyl)-ureido]-pentanedioic Acid]
- Ki (PSMA): 15.2 nM

Structure (SMILES): O=C(O)CCC(NC(=O)NC(CCCCNC(=O)CCCCCCC(=O)NC(CCCCN(Cc1ccc2ccccc2n1)Cc1ccc2ccccc2n1)C(=O)O)C(=O)O)C(=O)O (centres unmarked) [Compound L2, 2-[3-(5-{7-[5-(Bis-quinolin-2-ylmethyl-amino)-1-carboxy-pentylcarbamoyl]-heptanoylamino}-1-carboxy-pentyl)-ureido]-pentanedioic acid]
- Ki (PSMA; [2]): 0.17 nM

Structure (SMILES): O=C(O)CCC(NC(=O)NC(CCCCNC(=O)CCCCCCCN(Cc1ccccn1)Cc1ccccn1)C(=O)O)C(=O)O (centres unmarked) [Compound L5, 2-(3-{5-[8-(Bis-pyridin-2-ylmethyl-amino)-octanoylamino]-1-carboxy-pentyl}-ureido)-pentanedioic Acid]
- PSMA inhibitory activity (in words) (PSMA): low nanomolar

Structure (SMILES): O=C(O)CCC(NC(=O)NC(CCCCNC(=O)CCCCCCC(=O)NC(CCCCN(Cc1ccccn1)Cc1ccccn1)C(=O)O)C(=O)O)C(=O)O.[Br-].[C-]#[O+].[C-]#[O+].[C-]#[O+].[Re+] (stereo not drawn) [ReL1, Tricarbonyl (2-[3-(5-{7-[5-(bis-pyridin-2-ylmethyl-amino)-1-carboxy-pentylcarbamoyl]-heptanoylamino}-1-carboxy-pentyl)-ureido]-pentanedioic acid) rhenium bromide]
- Ki (PSMA; [2]): 10.8 nM

Structure (SMILES): O=C(O)CCC(NC(=O)NC(CCCCNC(=O)CCCCCCC(=O)NC(CCCCN(Cc1ccc2ccccc2n1)Cc1ccc2ccccc2n1)C(=O)O)C(=O)O)C(=O)O.[Br-].[C-]#[O+].[C-]#[O+].[C-]#[O+].[Re+] (stereo not drawn) [ReL2, Tricarbonyl(2-[3-(5-{7-[5-(bis-quinolin-2-ylmethyl-amino)-1-carboxy-pentylcarbamoyl]-heptanoylamino}-1-carboxy-pentyl)-ureido]-pentanedioic acid) rhenium bromide]
- Ki (PSMA; [2]): 0.5 nM
- PSMA inhibitory activity, fold higher than ReL1 (PSMA; relative to ReL1): 20 fold
- extinction coefficient ([1]; at 321 nm): 17200 M⁻¹
- absorbance maximum ([1]; electronic spectrum): 321 nm
- fluorescence quantum yield ([1]; ethylene glycol under argon): 0.018
- fluorescence emission ([1]; excitation at 321 nm): 550 nm
- fluorescence lifetime ([1]; λem = 550 nm, ethylene glycol under argon): 11.8 μs
- fluorescent signal in live cells (internalization) (PSMA+ PC3 PIP cells): weak but observable fluorescent signal

Structure (SMILES): O=C(O)CCC(NC(=O)NC(CCCCNC(=O)CCCCCCC(=O)NCCCCC(C(=O)O)N(Cc1ccccn1)Cc1ccccn1)C(=O)O)C(=O)O.[Br-].[C-]#[O+].[C-]#[O+].[C-]#[O+].[Re+] (stereo not drawn) [ReL3, Tricarbonyl(2-[3-(5-{7-[5-(bis-pyridin-2-ylmethyl-amino)-5-carboxy-pentylcarbamoyl]-heptanoylamino}-1-carboxy-pentyl)-ureido]-pentanedioic acid)rehenium bromide]
- Ki (PSMA; [2]): 10.3 nM

Structure (SMILES): O=C(O)CCC(NC(=O)NC(CCCCNC(=O)CCCCCCCN(Cc1ccccn1)Cc1ccccn1)C(=O)O)C(=O)O.[Br-].[C-]#[O+].[C-]#[O+].[C-]#[O+].[Re+] (stereo not drawn) [ReL5, Tricarbonyl(2-(3-{5-[8-(bis-pyridin-2-ylmethyl-amino)-octanoylamino]-1-carboxy-pentyl}-ureido)-pentanedioic acid)rhenium bromide]
- Ki (PSMA; [2]): 0.91 nM

Structure (SMILES): O=C(O)CCC(NC(=O)NC(CCCCN(Cc1ccccn1)Cc1ccccn1)C(=O)O)C(=O)O.[Br-].[C-]#[O+].[C-]#[O+].[C-]#[O+].[Re+] (stereo not drawn) [ReL6, Tricarbonyl(2-{3-[5-(bis-pyridin-2-ylmethyl-amino)-1-carboxy-pentyl]-ureido}-pentanedioic acid)rhenium bromide]
- PSMA inhibitory activity (in words) (PSMA): very low PSMA inhibitory activity, the lowest in the entire series
- Ki (PSMA; [2]): 200 nM

Structure (SMILES): O=C(O)CCC(NC(=O)NC(CCCCNC(=O)CCCCCCC(=O)NCCCCCCN(Cc1ccccn1)Cc1ccccn1)C(=O)O)C(=O)O.[Br-].[C-]#[O+].[C-]#[O+].[C-]#[O+].[Re+] (stereo not drawn) [ReL7, Tricarbonyl(2-[3-(5-{7-[6-(Bis-pyridin-2-ylmethyl-amino)-hexylcarbamoyl]-heptanoylamino}-1-carboxy-pentyl)-ureido]-pentanedioic acid)rhenium bromide]
- Ki (PSMA; [2]): 2.06 nM
